In brackets after ≈: the same amount, converted by molar mass. Activity calls are given as the source filed them. The rule behind the calls is not given here.

The inhibition is the percentage by which the read-out fell short of the control. For orientation: kinetic solubility means solubility judged after dilution from a stock solution rather than from solid. A word on the EC50: it is the midpoint of the concentration-response curve. Broadly, the half-life is the time in which the quantity being followed falls by half.

The nature of data set [1]: Intrinsic clearance in human liver microsomes assessed per mg protein at 3 uM measured after 45 mins by LC-MS/MS analysis. To be noted: read-out: CLH. In kind it is ADME, microsome. In general terms: Microsomes from liver hold many membrane-bound enzymes, among them those of drug oxidation.
Data set [2] addresses T1, G-protein coupled receptor 39 (Mus musculus) (UniProt Q5U431).
T1 sequence (whole entry): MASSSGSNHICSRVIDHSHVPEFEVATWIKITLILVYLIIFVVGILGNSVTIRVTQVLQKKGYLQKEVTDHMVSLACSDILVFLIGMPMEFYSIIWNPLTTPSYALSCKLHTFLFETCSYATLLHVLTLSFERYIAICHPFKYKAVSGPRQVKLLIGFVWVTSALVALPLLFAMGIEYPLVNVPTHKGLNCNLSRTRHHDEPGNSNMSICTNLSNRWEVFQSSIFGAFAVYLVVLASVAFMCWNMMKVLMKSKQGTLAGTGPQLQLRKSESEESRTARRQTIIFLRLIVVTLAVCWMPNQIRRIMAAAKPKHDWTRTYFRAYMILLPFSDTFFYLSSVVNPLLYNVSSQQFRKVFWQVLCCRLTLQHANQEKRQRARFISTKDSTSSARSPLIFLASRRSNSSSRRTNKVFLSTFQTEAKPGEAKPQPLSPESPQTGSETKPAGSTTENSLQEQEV
As to the kind of experiment: Agonist activity at GPR39 in primary gastric mucosal cells isolated from C57BL/6 mouse assessed as myo-[2-3H]inositol phosphate accumulation in presence of 10 uM Zn2+ measured after 75 mins by scintillation proximity assay. In kind it is functional. In a few lines: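 Primary murine gastric mucosal cell cultures stimulated with ligand plus 10 μM Zn2+; inositol phosphate turnover read out as for the transfected-cell IP accumulation assay.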

In data set [3] the target is C-C chemokine receptor type 5 (Macaca mulatta) (UniProt P61813). The data set can be described thus: Agonist activity at full length rhesus monkey CCR5 assessed as myo-[2-3H]inositol phosphate accumulation measured after 75 mins by scintillation proximity assay. In kind it is functional. (SPA uses beads or plates that emit light when radiolabelled molecules are held near them.)

Data set [4] is described as follows: Increase in CGRP-induced somatostatin release in primary gastric mucosal cells isolated from GPR39 deficient C57BL/6 mouse at 1 uM in presence of 10 uM of Zn2+ measured after 4 hrs by radioimmunoassay relative to control. To be noted: in the assay text read “C57BL/6 mouse” for “GPR39 deficient C57BL/6 mouse”. The data set is classed as functional, Primary gastric mucosal cell.

The target in data set [5] is T1, G-protein coupled receptor 39 (Mus musculus). The data set can be described thus: Agonist activity at GPR39 in primary gastric mucosal cells isolated from C57BL/6 mouse assessed as inhibition of basal ghrelin secretion at 1 uM in presence of 10 uM of Zn2+ measured after 4 hrs by ELISA relative to basal level.
The target is the same in data set [6]. As to the kind of experiment: Agonist activity at GPR39 in primary gastric mucosal cells isolated from C57BL/6 mouse assessed as inhibition of isoproterenol-induced ghrelin secretion at 1 uM in presence of 10 uM of Zn2+ and somatostatin receptor antagonist BIM-23627 measured after 4 hrs by ELISA. In a few lines:
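Primary gastric mucosal cell cultures from mice, incubated the day after preparation with ligands at 1 μM with 10 μM Zn2+ (with or without a somatostatin receptor antagonist) in triplicate for 4 h. Acyl-ghrelin in supernatant measured by ELISA, expressed as percent of medium-alone cells; n=5–7; unpaired t-test with Welch's correction versus vehicle.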
In general terms: In an ELISA, binding on a coated surface is turned into a signal by an enzyme label.

The nature of data set [7]: Aqueous solubility of the compound in phosphate buffered saline at pH 7.0 at 10 mM by turbidimetric method.
Data set [8] concerns the target T2, C-C chemokine receptor type 1 (Homo sapiens) (UniProt P32246).
T2 sequence (whole entry): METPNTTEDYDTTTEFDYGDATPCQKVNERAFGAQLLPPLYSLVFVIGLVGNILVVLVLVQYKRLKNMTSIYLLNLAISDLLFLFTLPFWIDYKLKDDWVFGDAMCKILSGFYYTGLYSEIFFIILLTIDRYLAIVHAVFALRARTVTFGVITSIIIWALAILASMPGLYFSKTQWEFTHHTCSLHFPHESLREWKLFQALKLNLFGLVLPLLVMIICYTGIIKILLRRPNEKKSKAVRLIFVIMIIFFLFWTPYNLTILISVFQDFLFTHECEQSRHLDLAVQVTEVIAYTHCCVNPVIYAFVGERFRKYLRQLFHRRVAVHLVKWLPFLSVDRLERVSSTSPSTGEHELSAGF
The data set can be described thus: Agonist activity at full length human CCR1 assessed as myo-[2-3H]inositol phosphate accumulation measured after 75 mins by scintillation proximity assay. The data set is classed as functional.

Data set [9] concerns the target Neuromedin-U receptor 2 (Homo sapiens) (UniProt Q9GZQ4). As to the kind of experiment: Agonist activity at human NMU2 receptor assessed as myo-[2-3H]inositol phosphate accumulation measured after 75 mins by scintillation proximity assay. The data set is classed as functional.
Data set [10] has as its target T3, G-protein coupled receptor 39 (Homo sapiens, UniProt O43194).
T3 sequence (O43194 whole entry): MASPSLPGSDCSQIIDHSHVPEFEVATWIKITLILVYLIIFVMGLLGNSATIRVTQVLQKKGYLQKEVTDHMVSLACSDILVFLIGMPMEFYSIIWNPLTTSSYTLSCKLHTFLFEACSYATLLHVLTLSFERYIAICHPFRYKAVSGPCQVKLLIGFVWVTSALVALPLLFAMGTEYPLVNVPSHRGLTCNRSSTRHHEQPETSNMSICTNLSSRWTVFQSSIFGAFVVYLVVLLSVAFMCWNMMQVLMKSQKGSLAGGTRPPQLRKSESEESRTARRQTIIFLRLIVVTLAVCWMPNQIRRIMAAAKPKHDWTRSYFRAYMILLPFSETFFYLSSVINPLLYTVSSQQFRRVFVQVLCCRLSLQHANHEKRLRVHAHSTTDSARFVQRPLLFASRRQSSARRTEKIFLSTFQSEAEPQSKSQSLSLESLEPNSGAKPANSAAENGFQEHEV
The data set can be described thus: (§1) Agonist activity at GPR39 (unknown origin) expressed in COS7 cells co-expressing Galphas assessed as increase in intracellular cAMP level in presence of 3 uM Zn2+ measured after 30 mins by chemiluminescence assay. The data set is classed as functional, cell-based.

Data set [11] addresses T4, G-protein coupled receptor 39 (Homo sapiens) (UniProt O43194).
T4 sequence (whole entry): T3 sequence (O43194 whole entry)
Described as §1. In kind it is functional, cell-based.

The nature of data set [12]: Half life in human liver microsomes at 3 uM measured by LC-MS/MS analysis. The data set is classed as ADME, microsome.
For data set [13], the target named is T2, C-C chemokine receptor type 1 (Homo sapiens). The data set can be described thus: Agonist activity at full length human CCR1 assessed as myo-[2-3H]inositol phosphate accumulation in presence of 10 uM Zn2+ measured after 75 mins by scintillation proximity assay. The data set is classed as functional.
For data set [14], the target named is Growth hormone secretagogue receptor type 1 (Homo sapiens) (UniProt Q92847). As to the kind of experiment: Agonist activity at human ghrelin receptor ([…]) assessed as myo-[2-3H]inositol phosphate accumulation measured after 75 mins by scintillation proximity assay. The data set is classed as functional.
Sequence of Growth hormone secretagogue receptor type 1 (Homo sapiens) (Q92847 whole entry): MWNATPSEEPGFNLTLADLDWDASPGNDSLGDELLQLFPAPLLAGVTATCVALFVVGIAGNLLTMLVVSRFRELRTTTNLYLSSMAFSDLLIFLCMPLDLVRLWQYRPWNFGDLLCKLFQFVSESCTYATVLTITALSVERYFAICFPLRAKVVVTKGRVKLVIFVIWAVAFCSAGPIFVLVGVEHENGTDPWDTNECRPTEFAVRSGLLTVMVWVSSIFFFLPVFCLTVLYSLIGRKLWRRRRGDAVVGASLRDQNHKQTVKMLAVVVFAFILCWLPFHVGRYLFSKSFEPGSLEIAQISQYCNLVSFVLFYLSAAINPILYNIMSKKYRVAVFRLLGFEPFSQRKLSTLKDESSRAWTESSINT
Data set [15] relates to Primary gastric mucosal cell. As to the kind of experiment: Induction of CGRP-induced somatostatin release in primary gastric mucosal cells isolated from GPR39 deficient C57BL/6 mouse at 1 uM in presence of 10 uM of Zn2+ measured after 4 hrs by radioimmunoassay. The data set is classed as functional, cell-based. In a few lines:
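Primary gastric mucosal cells from GPR39-KO mice, day after preparation, exposed to ligands (1 μM, 10 μM Zn2+) in triplicate for 4 h; supernatant somatostatin measured by in-house RIA and expressed as percent of medium-alone secretion; 10 nM CGRP used as a comparator stimulus; n=2.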

For data set [16], the target named is T5, G-protein coupled receptor 39 (Mus musculus, UniProt Q5U431).
T5 sequence (Q5U431 whole entry): T1 sequence (whole entry)
The data set can be described thus: Agonist activity at mouse GPR39 expressed in HEK293 cells co-expressing Galphaq assessed as myo-[2-3H]inositol phosphate accumulation measured after 75 mins by scintillation proximity assay. In kind it is functional, cell-based.

Sequence of Neuromedin-U receptor 2 (Homo sapiens) (Q9GZQ4 whole entry): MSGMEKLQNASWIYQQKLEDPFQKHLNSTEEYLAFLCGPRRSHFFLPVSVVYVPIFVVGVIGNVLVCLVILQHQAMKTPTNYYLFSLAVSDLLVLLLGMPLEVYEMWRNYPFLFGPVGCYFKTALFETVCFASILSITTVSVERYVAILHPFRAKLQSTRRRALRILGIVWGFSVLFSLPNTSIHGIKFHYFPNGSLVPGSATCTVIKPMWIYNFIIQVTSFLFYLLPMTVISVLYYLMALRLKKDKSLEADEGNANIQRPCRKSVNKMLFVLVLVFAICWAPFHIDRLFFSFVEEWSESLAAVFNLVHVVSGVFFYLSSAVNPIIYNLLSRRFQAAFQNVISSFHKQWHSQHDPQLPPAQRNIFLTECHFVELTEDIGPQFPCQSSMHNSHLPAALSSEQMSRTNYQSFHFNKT

As to `Cc1nn(-c2ncnc3nc[nH]c23)c2c1C(c1ccc(F)cc1Cl)CC(=O)N2` (stereo unspecified), the microsomal CLint at 3 µM in data set [1] amounted to 23.7 µL/min/mg. The Activity result was “Dose-dependent effect” in [2], 53% in data set [4] and “Dose-dependent effect” in data set [11]. Besides, the result in data set [3], in [8], in data set [9], in [13], in data set [14] and in data set [15] was inactive. Besides, in data set [5], the inhibition is 79%. Also, the inhibition result in data set [6] is “inactive”. Further, the kinetic solubility at 10000 µM in data set [7] turned out to be 65 µM (≈ 25.9 µg/mL). Further, the EC50 is 17 nM in data set [10] and 180 nM in data set [16]. For the same molecule, in data set [12], the half-life at 3 µM was 58 min.
